This is a sample that favours compounds with a hit; in the whole collection about 5.6% have one here.
aDG glyco up – alpha-DG glycosylation activation; Pro5-aDG cells, alpha-DG glycosylation AlphaScreen (IIH6); 0% Pro5, 100% B10-LARGE cell signal; activation, % at 10 µM; hit rate 0.22% among 360,000;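 active means activation of at least 8% versus controls, or a plate z-score of at least 8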;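 further: Pro5 are CHO cells carrying HIG-tagged alpha-DG that lacks glycosylation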
GRIN3A LBD mod – modulators (binders) of human NR3A ligand-binding domain; NR3A LBD differential scanning fluorimetry, Tm shift; 0% = protein alone, 100% = glycine-bound protein; Tm shift relative to glycine control, % at 25 µM; hit rate 2.5% among 340,000; AID 1259313;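 active means melting temperature shift of at least 10% of the positive control shift, at one fixed dose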
XBP1 UPR activ – activators of adaptive arm of unfolded protein response (XBP1); CHO-XBP1 luciferase reporter, IRE1-XBP1 UPR activation, luminescence; percent of tunicamycin response, DMSO as zero; activation, % at 20 µM; hit rate 0.33% among 330,000; AID 463104;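 active means versus positive control, 20 µM dose yields 30% or more activation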;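 further: 100% = tunicamycin at 10 µg/mL and 0% = DMSO only wells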
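incubation = overnight seeding at 37 °C, 6 h compound treatment at 37 °C | assay system = CHO-XBP1 cells stably carrying IRE1-XBP1-driven luciferase reporter | input = 1000 cells per well | detection = luciferase luminescence | dosing = single point, 20 µM final compound, 1% DMSO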
CHOP UPR activ – activators of apoptotic arm of unfolded protein response (CHOP) | hit rate 0.34% among 330,000 | CHO-CHOP luciferase reporter, UPR activation, luminescence; percent of tunicamycin response over DMSO baseline | activation, % at 10 µM;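 active means at 10 µM dose, activation of 40% or more, normalized to positive control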;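 further: 100% = tunicamycin at 10 µg/mL and 0% = DMSO alone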
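Assay system: CHO cells with stable CHOP pathway luciferase reporter; Buffer or medium: F12 plus 10% serum; Times: 16-18 h cell attachment, then 6 h compound exposure, 37 °C; Signal: luciferase luminescence; Read-out basis: percent activation relative to tunicamycin control; Control set: tunicamycin high control, DMSO low control.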
CHOP inh – inhibitors of CHOP induction in ER stress response | CHO-K1 CHOP-promoter luciferase, tunicamycin-induced, 15-18 h | hit rate 3.8% among 220,000 | inhibition, % at 10 µM;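 active means compounds that reduced the stress-induced luciferase reporter signal by more than about 70% of percent inhibition, limit read from the data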;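 further: 0% = tunicamycin plus vehicle and 100% = wells without tunicamycin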
MPTP block – inhibitors of mitochondrial permeability transition pore. isolated mouse mitochondria, Ca2+ swelling absorbance, 30 min. inhibition, % at 10 µM. hit rate 1.4% among 360,000;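 active means inhibition of 50% or more, scaled per plate between neutral and stimulator controls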;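 further: 0% = DMSO wells given calcium and 100% = 1 mM EGTA wells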
Numbers without * were called inactive; nt = no result shown.

SMILES	aDG glyco up	GRIN3A LBD mod	XBP1 UPR activ	CHOP UPR activ	CHOP inh	MPTP block
CC(=O)Nc1ccc(NC(=O)CCOc2ccccc2C)cc1	0	2	5	1	nt	0
CCOc1ccc2nc(N/C(N)=N/C(=S)Nc3cccc(OC)c3)nc(C)c2c1	1	14*	-1	3	-17	2
CC(=O)Cn1c(N2CCC(Cc3ccccc3)CC2)nc2c1c(=O)[nH]c(=O)n2C	0	0	3	0	40	-1
CC1CCc2c(C(=O)Nc3nccs3)csc2C1 (centres undefined)	0	-2	0	3	-24	1
O=C1CC(N2CCC(c3nc4ccccc4o3)CC2)C(=O)N1c1ccc(Cl)c(C(F)(F)F)c1 (centres undefined)	0	0	-3	-1	86*	3
CC(C)(C)NC(=O)NC(=O)COC(=O)c1ccc(OC(F)(F)F)cc1	0	2	-1	3	81*	3
CC1(C)CC2(C)CC(=O)C1C(C(=O)O)C2C(=O)O (centres undefined)	0	nt	nt	nt	nt	-1
COc1ccc(OC)c(NC(=O)c2ccc(NS(=O)(=O)c3c(C)noc3C)cc2)c1	0	3	-1	-2	-70	0
Cc1occc1C(=O)Nc1cccc(C(=O)NCc2ccccc2)c1	0	-2	0	2	-1	-1
O=C(Nc1cccc(-c2cn3ccccc3n2)c1)c1cccc(Cl)c1	1	16*	9	4	3	1
Cc1ccc(C(=O)C=CC=Cc2ccccc2)cc1	1	nt	nt	nt	nt	0
O=C(NC(=S)Nc1ccccc1)c1cncc(C#Cc2ccccc2)c1	0	-4	0	0	-4	5
Cc1noc(C)c1CSCC(=O)Nc1nc2ccc(F)cc2s1	0	-2	1	1	nt	0
Nc1ccc(NC(=O)c2ccc(C(=O)Nc3ccc(N)cc3)cc2)cc1	0	-1	1	0	-21	-1
N#Cc1nc(-c2ccc(F)cc2)oc1NCc1cccc2c1OCO2	0	-10	1	0	84*	2
O=C(C1CCC(=O)N(C2CCCC2)C1)N1CCC(Oc2cccc(F)c2)CC1 (centres undefined)	1	18*	-2	0	nt	0
CCCN1CCN(C(=O)C(C)n2nc(C)c3sc4ccccc4c3c2=O)CC1 (centres undefined)	0	-2	-6	0	nt	-3
C/C(=N\NC(=O)c1c[nH]c2ccccc12)c1ccc(C)s1	0	15*	1	6	nt	0
COc1cc(C2c3cc4c(cc3CC3COC(=O)N32)OCO4)cc(OC)c1OC (centres undefined)	0	0	nt	nt	nt	0
CC(=O)n1cc(N(C(=O)CCl)c2ccccc2)c2ccccc21	0	1	-7	-3	107*	2
O=C(Cc1c[nH]c2ccccc12)N1CCN(S(=O)(=O)c2ccc(Cl)cc2)CC1	0	-2	-1	1	nt	-2
CCOC(=O)N1CC=C2C(C#N)=C(N)C(C#N)(C#N)[C@H](c3ccccc3OCC)[C@H]2C1	0	-2	0	7	74*	-3
OC[C@H]1O[C@@H](n2cnc3c(NC4CCCC4)ncnc32)C(O)[C@H]1O (some centres undefined)	nt	nt	nt	nt	-21	nt
COc1ccc(N(CC(=O)NC2CCCC2)C(=O)CCC(=O)Nc2nc(C)cs2)cc1OC	0	-1	5	4	nt	0
Cc1cc(C(=O)O)ccc1-c1ccc(/C=C2\NC(=O)N(Cc3ccccc3Cl)C2=O)o1	0	-14	0	0	73*	0
SMILES	aDG glyco up	GRIN3A LBD mod	XBP1 UPR activ	CHOP UPR activ	CHOP inh	MPTP block
CCCCCCOc1ccc(NC(=O)CC2C(=O)N(CC)C(=S)N2Cc2ccco2)cc1 (centres undefined)	1	16*	1	4	91*	9
Cc1cc(C)cc(NC(=O)/C=C/c2ccc([N+](=O)[O-])s2)c1	0	-7	nt	nt	-21	1
Cc1ccc(-c2cc(N)n(-c3ccc(C)cc3)n2)cc1	0	-10	5	6	-6	-1
CN(C)S(=O)(=O)c1cc(NC(=O)CN2CCN(c3ccccc3O)CC2)ccc1Cl	0	-1	0	-2	-1	0
Cc1ccc(Cn2c(C(CO)Nc3nc(-c4ccc(Cl)c([N+](=O)[O-])c4)cs3)nc3ccccc32)cc1 (centres undefined)	0	26*	4	0	nt	2
OC(CSc1c(Cl)cccc1Cl)CN1CCN(c2ccc(F)cc2)CC1 (centres undefined)	0	-13	-2	-2	88*	2
CCOC(=O)c1c(C)[nH]c(C)c1C(=O)COC(=O)CCc1ccccc1	0	2	-1	-1	nt	0
COc1ccc(C(=O)/C=C/c2ccc(O)cc2)cc1	0	7	-1	4	-37	2
COc1ccc(Cl)cc1N(C)C(=O)CCc1nc(-c2ccc(C)cc2)no1	0	-8	0	0	13	1
O=C(NNC(=O)c1ccccc1OCc1ccc(F)cc1)c1ccccc1O	1	23*	0	1	nt	0
COc1ccc(-c2cnc3c(c2)C(=O)N([C@H](C)CO)C[C@@H](C)[C@@H](CN(C)C(=O)NC2CCCC2)O3)cc1	0	nt	nt	nt	nt	0
Cc1ccc(S(=O)(=O)N[C@H](C(=O)Oc2ccc3c(C(F)(F)F)cc(=O)oc3c2)c2ccccc2)cc1	0	-7	2	-1	75*	0
O=C1/C(=N\S(=O)(=O)c2cccs2)C([n+]2ccc(CCCc3ccccc3)cc2)=C([O-])c2ccccc21	1	4	-8	17	95*	1
COc1ccc(NC(=O)CSc2nnc(-c3cccs3)n2N)cc1S(N)(=O)=O	0	-3	-1	-1	nt	-1
Cc1cc(NC(=O)C(C)Oc2ccccc2)no1 (centres undefined)	0	1	8	0	nt	0
Cc1ccc(C(=O)Nc2cc([N+](=O)[O-])ccc2F)s1	0	12*	2	1	-6	0
CCC1=C(c2ccc(OC)cc2)CCC(C(=O)O)C1C (centres undefined)	0	-1	nt	nt	nt	0
Cc1cccc(N2CCN(C(=O)C34CC5CC(CC(C5)C3)C4)CC2)c1C	0	3	-2	-1	72*	26
Cc1cc(Cl)ccc1NC(=O)CCC(=O)N/N=C/c1cc([N+](=O)[O-])ccc1O	0	1	-2	-1	36	17
CCCCCC(O)(CCCCC)C(=O)NNc1ccccc1	1	1	-6	-1	91*	0
COc1ccc(N(CC(=O)Nc2ccc(OC)c(Cl)c2)S(=O)(=O)c2c(C)noc2C)cc1	0	1	3	-3	67	16
O=C(COC(=O)/C=C/c1cccc(Cl)c1)NCCC1=CCCCC1	0	17*	0	5	42	11
